Screens deposited in PubChem by several laboratories.
Rows were chosen to be rich in hits. Some 2% of all compounds tested hit in one or more screens of this group.
Diaph act CS: diaphorase activation or chemical reduction counter-screen; Diaphorase/resazurin coupled assay, resorufin fluorescence, 16 min; hits give high values; 1 = vehicle wells, 0 = NADH-free wells; activation factor at 20 µM; actives 0.005% (n = 190,000); AID 1229;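 active = diaphorase activity raised at least twofold by the compound at 20 µM; inactive = activation factor below 2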
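System – purified diaphorase enzyme from Clostridium kluyveri · Input – enzyme 0.07 U/mL final · Also added – final NADH 0.114 mM, resazurin 0.1 mM · Measured by – fluorescence of resorufin, 544 nm excitation, 590 nm emission · Timing – 16 min enzyme reaction, ambient temperature · Measure – resorufin increase flagging diaphorase activators or reducers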
Hck Nef HTS: inhibitors of human Hck kinase activated by Nef; actives 0.68% (n = 220,000); AID 463187; inhibition, % at 20 µM; P08631; Recombinant Hck-YEEI plus Nef, Z-Lyte FRET kinase assay;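 active = Hck-Nef kinase inhibition above about 50%, limit read from the data; inactive = inhibition below that limit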;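 note: 0% = DMSO with Hck plus Nef and 100% = Hck alone without Nef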
NCF1 inh: p47phox (human) inhibition; P14598; p47phox/p22phox peptide binding, fluorescence polarization, 2 h; inhibition, % at 24.7 µM; actives 0.53% (n = 220,000); AID 1274;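 note: 0% = p47phox with labelled peptide and 100% = labelled peptide alone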
Target sequence (P14598 whole entry, looked up): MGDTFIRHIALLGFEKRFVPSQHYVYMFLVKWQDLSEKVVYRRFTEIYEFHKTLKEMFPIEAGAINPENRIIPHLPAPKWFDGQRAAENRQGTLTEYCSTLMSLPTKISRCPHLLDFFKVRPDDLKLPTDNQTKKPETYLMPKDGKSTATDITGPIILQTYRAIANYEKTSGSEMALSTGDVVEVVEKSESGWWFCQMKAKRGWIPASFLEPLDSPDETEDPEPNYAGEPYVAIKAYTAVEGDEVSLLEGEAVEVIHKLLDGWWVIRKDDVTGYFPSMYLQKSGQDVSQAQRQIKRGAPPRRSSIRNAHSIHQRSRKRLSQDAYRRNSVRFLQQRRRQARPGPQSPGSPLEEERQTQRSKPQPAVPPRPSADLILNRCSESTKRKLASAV
14-3-3 Bad PPI: disrupts binding of bovine 14-3-3 zeta to phospho-Bad peptide. P63103. TR-FRET 14-3-3zeta/Dy647-pBad peptide displacement, 1 h. inhibition, % at 21.7 µM. actives 0.71% (n = 220,000);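 active = inhibition above about 70%, limit read from the data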;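 note: 0% = full 14-3-3 plus peptide FRET controls and 100% = background without 14-3-3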
eIF4E 4G PPI: inhibitors of eIF4E and eIF4G interaction in translation initiation. P63073+Q04637. TR-FRET eIF4E-eIF4GI(517-606) binding, 2 h. inhibition, % at 21.7 µM. actives 0.37% (n = 220,000). AID 782;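 note: 0% = full FRET control wells and 100% = background wells lacking eIF4GI fragment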
Starred values were filed as active, the others as inactive; . = no result given; + = active, no number; ! = not confirmed by another sample; [ ] = remark or other dose.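 Rule for the calls, unless noted: active = inhibition above about 30% (limit read from the data); inactive = the rest.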

SMILES	Diaph act CS	Hck Nef HTS	NCF1 inh	14-3-3 Bad PPI	eIF4E 4G PPI
Fc1ccc2[nH]c3c(c2c1)CN(C(=S)NCc1ccccc1)CC3	.	-4	-15	-7	-2
COc1cc2c(cc1OC)CN(C(=O)c1ccc(S(=O)(=O)N3CCCCC3)cc1)CC2	0.9	5	49*	14	23
CCCN(CCC)S(=O)(=O)c1ccc(C(=O)OCCN2C(=O)c3cccc4c(N5CCOCC5)ccc(c34)C2=O)cc1	1	-12	-83	1	31*[fluorescence artefact?]
COc1nc(N/N=C/c2ccc(-c3cccc([N+](=O)[O-])c3)o2)nc(N2CCOCC2)n1	1	8	76*	74*[fluorescence artefact?]	8
Cc1ccc(Cn2c(S(=O)(=O)O)nc3ccccc32)cc1	0.9	-5	-8	81*	-4
CCCCN(C)S(=O)(=O)c1ccc(C(=O)N(CCN(C)C)c2nc3ccc(C)cc3s2)cc1	0.8	20	-2	-11	-3
O=C(COC(=O)c1ccc(F)cc1F)NC1CC1	0.9	10	-4	-4	1
O=C(CNC(=O)C1CCCCC1)Nc1ccccc1Cl	0.9	1	53*	13	-3
CC(C)NC(=O)C1CCN(C2CCN(Cc3ccc4cccc(F)c4n3)CC2)CC1	0.9	-10	-16	-9	1
O=C(O)c1ccc(Oc2cccc([N+](=O)[O-])c2)cc1C(=O)O	0.9	1	-4	74*	-3
CCN1CCN(CCOCCOc2ccccc2-c2ccccc2)CC1	0.9	12	5	71*	3
Nc1ccc(-c2nc3ccc(C(=O)O)cc3s2)cc1	0.8	115*	-16	10	0
COc1ccc(NC(=O)C(=O)N/N=C/c2cccnc2)cc1	.	24	-9	-3	85*
CN(C)S(=O)(=O)c1ccc(S(=O)(=O)Nc2ccc3c(c2)oc2ccccc23)cc1	0.7	0	-11	2	4
CN1C(=O)C(CC(=O)O)S/C1=N\N=C\c1ccc(O)cc1O (configuration not stated)	.	4	-2	-3	6
O=C(O)CC(NC(=O)Cc1ccc(Cl)cc1)c1ccco1 (configuration not stated)	0.9	-1	.	1	-2
CC(/C=C1\SC(=S)N(CC(=O)O)C1=O)=C\c1ccccc1	.	12	-5	1	-4
Cc1ccc(-c2csc(NC(=O)CSc3nc4ccccc4c(=O)n3CCCN(C)C)n2)cc1	1.2	28	37*	68	31*
COc1ccc(Nc2ncnc3c2oc2ccccc23)cc1	0.8	10	-1	67	4
COc1ccc2[nH]c(C)c(C(=O)CN(C)CC3OCCO3)c2c1	.	26	0	-3	-3
O=C(COc1cc(O)c2c(=O)cc(-c3ccccc3)oc2c1)c1ccc(F)cc1	0.9	48	32*	24	-10
O=C(O)c1ccccc1C(=O)Nc1nccs1	1	1	-14	12	72*
CCCc1cc(=O)n2c([nH]c3ccccc32)c1C#N	0.7	8	48*	3	12
Cn1c(=O)c(C(=O)COC(=O)c2cc(-c3ccco3)nc3ccccc23)c(N)n(Cc2ccccc2)c1=O	0.9	61*	-50	-13	14
COc1ccc2[nH]c(=O)c(CN(Cc3cccs3)C(=S)NCC3CCCO3)cc2c1 (configuration not stated)	.	24	-10	2	71*
SMILES	Diaph act CS	Hck Nef HTS	NCF1 inh	14-3-3 Bad PPI	eIF4E 4G PPI
CCOC(=O)/C(C(=O)Nc1ccccc1Cl)=C1/NC(C)(C)Cc2ccccc21	0.9	0	-11	10	0
Nc1ccccc1-c1nc2ccccc2s1	0.8	37	-15	73*	10
Cc1nc(-c2ccccc2)cn(O)c1=O	0.8	20	0	72*	1
COc1ccc(CC(=O)Nc2ccc(-c3ccc4nnc(C)n4n3)cc2)cc1OC	1.1	-4	-2	-1	-4
Cc1ccc(-c2nnc(CCC(=O)NCc3csc(C)n3)o2)s1	.	18	-2	-5	-7
Cc1cc(-c2nnc(SCC(=O)Nc3ccccc3Cl)n2C)no1	.	5	-6	2	4
CC(C)Nc1nc2ccccc2c(=O)[nH]1	1	14	-4	90*	3
CCCCN(CC)S(=O)(=O)c1ccc(C(=O)N(CCCN(C)C)c2nc3cc(C)cc(C)c3s2)cc1	1.2	-7	36*	13	10
Cc1cccc(C)c1NC(=O)CSc1nnc(-c2cccnc2)o1	0.8	24	-3	-13	-1
CC1=CC2=NC(=O)/C(=C\c3cc(C)n(-c4ccccc4F)c3C)C(=N)N2O1	1	1	-43	-26	-5
CCC1(c2ccccc2)NC(=S)N(c2ccc(C)c(C)c2)N1 (configuration not stated)	0.8	-1	-13	-2	52*
CCOC(=O)n1c(O)c(N=NC(N)=S)c2cc(C)ccc21	.	3	-12	-12	1
O=C(O)C1CCCN1c1ncnc2c1oc1ccccc12 (configuration not stated)	0.9	1	-3	1	-1
CCOc1ccccc1N1CCN(Cc2cnc(-c3ccccc3)[nH]2)CC1	.	18	-1	1	-5
O=C(O)c1ccc2nc(-c3ccccc3)sc2c1	0.9	3	9	-25	-5
O=S(=O)(Nc1ccc(-c2nc3cccnc3s2)cc1)c1cc(F)ccc1F	.	115*	-19	4	8
CC#CCN(CC#CC)S(=O)(=O)c1ccc(S(=O)(=O)N2CCOCC2)cc1	0.8	-1	194*	.	.
O=C(CCc1ccc(O)cc1)c1c(O)cc(O)cc1O	.	63*	-23	-5	-7
Cc1nc(NC(=O)c2ccco2)sc1-c1csc(Nc2ccc(Cl)cc2Cl)n1	0.9	0	-15	87*[fluorescence artefact?]	-33
CCOC(=O)C1=C(C)OC(N)=C(C#N)C1c1cc2cc(C)ccc2nc1N1CCCCC1 (configuration not stated)	0.8	7	49*	-71	5
Cc1nc(N2CCN(C)CC2)c2sc(=S)n(C)c2n1	0.8	3	106*	-1	6
Cc1nc(=O)c(-c2ccccc2)c(C)n1CCO	1	-1	-10	14	3
O=C(O)COc1ccccc1/C=N/NC(=O)CN1CCN(Cc2ccc(Cl)cc2)CC1	.	16	-6	7	4
O=C(Nc1ccncc1)c1ccc(F)cc1	0.9	0	-2	-5	-6
CN(CC(=O)NCCc1ccccc1)S(=O)(=O)c1ccccc1	1	13	-5	-2	3
O=C1NC(=S)S/C1=C\c1ccc(SCc2ccco2)o1	0.2	85*	-80	47	22
